Data on three compounds can be found in paper PMC6989153 (Molecular pharmaceutics, 2019).

Read-outs that look alike come from different tables or passages of the source.

Series [1] concerns HDL. The experiment in a line: Native gel electrophoresis of APC analogs in human plasma, HDL band. The class given is in vitro ADME. The following applies: incubated 4 hrs at 37°C, means ± SEM. Put shortly:
(§1)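 Fresh, unfrozen human plasma was incubated with test compound (100nM) with shaking for 4 h at 37°C. Samples in sample buffer were run on non-denaturing Tris-glycine gels at a common voltage and duration. Band position and intensity were read by fluorescence imaging or by radioactivity scanning, followed by Coomassie staining. Standards were mouse albumin, human LDL, human HDL, gamma-globulins, alpha1-acid glycoprotein and fatty acid-free HSA.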

For series [2], the system named is LDL. The experiment in a line: Native gel electrophoresis of APC analogs in human plasma, LDL band. To be noted: incubated 4 hrs at 37°C, means ± SEM. The class given is in vitro ADME. Put shortly:
as §1

For series [3], the target named is T1, Albumin (Homo sapiens, UniProt P02768). The series can be described thus: Native gel electrophoresis of APC analogs in human plasma, albumin band. It is filed as in vitro ADME. The following applies: for Albumin (signal in band on native gel): incubated 4 hrs at 37°C, means ± SEM; for albumin binding: native gel analysis. An outline of the steps:
as §1

Series [4] is classed as in vivo, nude athymic mice. To be noted: for MRT (mean residence time): n=6. An outline of the steps: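 Naive athymic nude mice (20–26 g) on standard chow received test compound by tail-vein injection: fluorescent analogs at 2.6μmol/kg, radioiodinated dose normalized to mass and body weight. Pre-dose blood was taken for background. Serial 10μL maxillary-puncture samples were collected into EDTA (n=6), and levels were read by fluorescence or gamma counting. Non-compartmental analysis gave clearance, AUC, AUMC and mean residence time, normalized to starting dose.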

The test system of series [5] is MDA-MB-231 breast cancer. The experiment in a line: Tumor uptake kinetics in tumor-bearing flank xenografts. The class given is in vivo. The following applies: MDA-MB-231 flank xenografts, IVIS fluorescence imaging, three mice.
In series [6] the test system is lipoprotein fraction. It is filed as in vitro ADME. To be noted: human plasma. An outline of the steps: (§2)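 Fresh, unfrozen human plasma was incubated with test compound plus varying intralipid (20% soybean oil, 1.2% egg yolk phospholipids, 2.25% glycerin emulsion), up to 20% v/v. Plasma partitioning runs were shaken for 4 h at 37°C, then ultracentrifuged at […] for 8 h. The layers were separated, and fluorescence (radiance efficiency) or radioactivity was measured in each, expressed as a percentage per fraction.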

Series [7] deals with T1, Albumin. The experiment in a line: Partitioning in fresh unfrozen human plasma with intralipid, albumin binding. The class given is in vitro ADME. An outline of the steps:
as §2

Series [8] concerns the target fatty acid-free human serum albumin (HSA) (Homo sapiens, UniProt P02768). The experiment in a line: Equilibrium dialysis. It is filed as binding. The following applies: PBS, 37°C. An outline of the steps:
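Fatty acid-free HSA was dissolved in PBS and loaded into a rapid equilibrium dialysis chamber, with PBS in the collection well. The device was shaken at 37°C, and small aliquots were drawn from the collection well over time. Concentration was measured by UV absorbance, or by gamma counting for radioiodinated compound.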
Background: In equilibrium dialysis only unbound substance equilibrates across the membrane.

The nature of series [9]: Log D determination. The class given is physicochemical. To be noted: octanol/water, pH 7.4. Put shortly: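 Test compound (radioiodinated, or fluorescent) was added to octanol and equilibrated overnight. An equal volume of distilled water at pH 7.4 was added, and the mixture was rotated at room temperature, protected from light, for 48 h. The phases were separated, and relative concentrations were measured by gamma counting (radioiodinated compound) or by fluorescence plate reader (fluorescent analogs).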

Series [10] has as its system MDA-MB-231 breast cancer. To be noted: post-injection, tumor-bearing mice; cited from earlier work.
Setting [11] is: nude athymic mice, tail-vein injection.
The mark [12] stands for this setting: nude athymic mice, tail-vein injection, normalized to starting dose.
Setting [13] is: athymic nude, mouse, whole blood, intravenous.

T1 sequence (P02768 25-609): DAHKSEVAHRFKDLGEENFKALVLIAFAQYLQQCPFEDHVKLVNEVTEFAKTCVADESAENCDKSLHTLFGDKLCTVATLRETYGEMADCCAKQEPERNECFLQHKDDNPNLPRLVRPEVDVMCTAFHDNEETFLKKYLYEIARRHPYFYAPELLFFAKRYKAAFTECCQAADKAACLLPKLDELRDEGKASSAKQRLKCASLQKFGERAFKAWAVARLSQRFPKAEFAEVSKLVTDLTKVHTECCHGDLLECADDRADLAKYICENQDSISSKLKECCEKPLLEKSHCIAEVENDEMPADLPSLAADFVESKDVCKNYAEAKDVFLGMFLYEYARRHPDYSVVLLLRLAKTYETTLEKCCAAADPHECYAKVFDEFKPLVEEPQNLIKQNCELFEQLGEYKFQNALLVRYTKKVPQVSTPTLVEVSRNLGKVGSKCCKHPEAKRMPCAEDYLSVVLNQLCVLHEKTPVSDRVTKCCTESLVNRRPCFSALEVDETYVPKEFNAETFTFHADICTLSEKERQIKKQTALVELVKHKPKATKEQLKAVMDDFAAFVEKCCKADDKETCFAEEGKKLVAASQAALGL
Chain of fatty acid-free human serum albumin (HSA) (P02768 25-609): as above

For `CN1/C(=C/C=C2\CCCC(/C=C/C3=[N+](C)c4ccccc4C3(C)C)=C2c2ccc(CCCCCCCCCCCCCCCCCCOP(=O)(O)OCC[N+](C)(C)C)cc2)C(C)(C)c2ccccc21` [compound 1502, 1,3,3-trimethyl-2-[(E)-2-[(3E)-3-(2-[(2E)-1,3,3-trimethyl-2,3-dihydro-1H-indol-2-ylidene]ethylidene}−2-[4-(18-([2-(trimethylazaniumyl)ethylhosphonato]oxy)octadecyl)phenyl]cyclohex-1-en-1-yl]ethenyl]-3H-indol-1-ium], in series [1], the “HDL (signal in band on native gel)” value is given as 20.90 ± 2.57. The “LDL (signal in band on native gel)” value in series [2] is on record as 9.21 ± 0.86. For the same compound, in series [3], the “Albumin (signal in band on native gel)” value stood at 69.88 ± 3.32 and the albumin binding came out at 69.88%. Also, in series [4] (setting [11]), the “MRT (mean residence time)” value came to 33.95 h. Moreover, in series [4] (setting [12]), the AUC came to 13.16 h, the AUMC came to 446.66 hr^2, the CL was 0.08 L/h and the Clearance stood at 0.08 h⁻¹. In addition, in series [5], the “time at which uptake into the cancer was first seen” value was determined as 4.5 h and the “time of peak tumor uptake” value turned out to be 24 h.

Regarding `C[N+](C)(C)CCOP(=O)([O-])OCCCCCCCCCCCCCCCCCCc1ccc(C2=C3C=CC=[N+]3[B-](F)(F)n3cccc32)cc1` [compound 1501, 18-[p-(4,4-difluoro-4-bora-3a,4a-diaza-s-indacene-8-yl)-phenyl]-octadecyl phosphocholine], the “HDL (signal in band on native gel)” value in series [1] turned out to be 10.25 ± 1.25. Further, the “LDL (signal in band on native gel)” value in series [2] stood at 7.11 ± 0.41. Moreover, in [3], the “Albumin (signal in band on native gel)” value amounted to 82.64 ± 1.62 and the albumin binding is on record as 82.64%. Further, in [6] (20% v/v intralipid), the “lipoprotein percentage of fluorescence intensity” value is 14.40%. In series [6] (no intralipid), the “lipoprotein percentage of fluorescence intensity” value worked out at 7.33%. Besides, in [7] (20% intralipid), the albumin-binding percentage is reported as 79.32%. The albumin-binding percentage in series [7] (no intralipid) is 85.93%. Also, the “MRT (mean residence time)” value in series [4] (setting [11]) is 236.07 h. In series [4] (setting [12]), the AUC worked out at 159.64 h, the AUMC was 37686.99 hr^2, the CL worked out at 0.01 L/h and the Clearance was found to be 0.01 h⁻¹.

Take `C[N+](C)(C)CCOP(=O)([O-])OCCCCCCCCCCCCCCCCCCc1ccc(I)cc1` [NM404, 18-(p-Iodophenyl)octadecylphosphocholine]: in series [1], the “HDL (signal in band on native gel)” value came to 15.42 ± 0.41. The “LDL (signal in band on native gel)” value in [2] came to 4.60 ± 0.28. Further, in series [3], the “Albumin (signal in band on native gel)” value was 79.99 ± 0.22 and the albumin binding is 79.99%. Moreover, in series [8], the “binding to fatty acid-free human serum albumin” value was determined as 96%. In addition, in series [4] (setting [13]), the Clearance was 0.333 mL/min and the MRT was determined as 99.2 h. In series [4] (setting [12]), this compound registered an AUC of 43.66 h, an AUMC of 4333.63 hr^2 and a Clearance of 0.02 h⁻¹. This compound also displayed a logD at 48 h in series [9] of 2.07. Also, in [10], the “time at which tumor uptake was seen” value was 24 h and the “time of peak tumor uptake” value was 72 h.

As a reminder, the MRT is the average time that molecules of a dose stay in the body. For orientation: logD means the decadic logarithm of the distribution of all forms, ionised or not, between an organic phase and buffer at a given pH. A low value points to lower lipophilicity.
